ChEMBL document CHEMBL1765047, “Synthesis and in vivo evaluation of (S)-6-(4-fluorophenoxy)-3-((1-[11C]methylpiperidin-3-yl)methyl)-2-o-tolylquinazolin-4(3H)-one, a potential PET tracer for growth hormone secretagogue receptor (GHSR)” (Bioorg Med Chem, 2011)

How the values were obtained:
[1] = Drug uptake in CD1 mouse testis at 0.1 mCi, iv after 10 mins by gamma scintillation counting; type: ADME, organism-based; conditions: in vivo
Outline: (§1)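 Baseline whole-body distribution in male CD1 mice (23-28 g). Tracer 0.1 mCi in 0.2 mL saline (~4000 mCi/μmol) into lateral tail vein. Cervical dislocation at 10, 30 or 90 min; organs dissected on ice, weighed, gamma-counted alongside injectate aliquots as standards. Reported as %ID/g tissue, mean ± SD, n=5.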

[2] = Drug uptake in CD1 mouse testis at 0.1 mCi, iv after 90 mins in presence of (S)-6-(4-Fluorophenoxy)-3-(piperidin-3-ylmethyl)-2-o-tolylquinazolin-4(3H)-one; type: ADME, organism-based; conditions: in vivo, 1.5 h
Outline: (§2)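 Blockade arm: male CD1 mice (23-28 g) given 1 mg/kg blocker s.c. in saline/alcohol 9:1, or vehicle alone, 15 min before tail-vein tracer (0.1 mCi in 0.2 mL saline, ~4000 mCi/μmol). Killed by cervical dislocation at 90 min; organs dissected on ice, weighed, gamma-counted against injectate standards; %ID/g tissue, mean ± SD, n=5.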

[3] = test system: Hypothalamus; assay: Drug uptake in CD1 mouse hypothalamus at 0.1 mCi, iv after 60 mins by gamma scintillation counting; type: ADME, organism-based; conditions: in vivo, 1 h
Outline: (§3)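 Baseline regional brain study in male CD1 mice (23-28 g) injected via tail vein with 0.1 mCi tracer in 0.2 mL saline (~4000 mCi/μmol). Killed at 10, 30, 60 or 90 min; brain regions dissected on ice, weighed and gamma-counted with injectate standards. Reported as %ID/g tissue, mean ± SD, n=3.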

[4] = test system: Cerebellum; assay: Drug uptake in CD1 mouse cerebellum at 0.1 mCi, iv after 60 mins by gamma scintillation counting; type: ADME, organism-based; conditions: in vivo, 1 h; outline: as §3
[5] = test system: Liver; assay: Drug uptake in CD1 mouse liver at 0.1 mCi, iv after 90 mins in presence of (S)-6-(4-Fluorophenoxy)-3-(piperidin-3-ylmethyl)-2-o-tolylquinazolin-4(3H)-one; type: ADME, organism-based; conditions: in vivo, 1.5 h; outline: as §2
[6] = test system: Blood; assay: Drug uptake in CD1 mouse blood at 0.1 mCi, iv after 30 mins by gamma scintillation counting; type: ADME, organism-based; conditions: in vivo, 0.5 h; outline: as §1
[7] = Drug uptake in CD1 mouse adrenal at 0.1 mCi, iv after 30 mins by gamma scintillation counting; type: ADME, organism-based, Adrenal gland; conditions: in vivo, 0.5 h; outline: as §1
[8] = test system: Heart; assay: Drug uptake in CD1 mouse heart at 0.1 mCi, iv after 10 mins by gamma scintillation counting; type: ADME, organism-based; conditions: in vivo; outline: as §1
[9] = test system: Hippocampus; assay: Drug uptake in CD1 mouse hippocampus at 0.1 mCi, iv after 30 mins by gamma scintillation counting; type: ADME, organism-based; conditions: in vivo, 0.5 h; outline: as §3
[10] = test system: Muscle tissue; assay: Drug uptake in CD1 mouse muscle at 0.1 mCi, iv after 90 mins in presence of (S)-6-(4-Fluorophenoxy)-3-(piperidin-3-ylmethyl)-2-o-tolylquinazolin-4(3H)-one; type: ADME, organism-based; conditions: in vivo, 1.5 h; outline: as §2
[11] = test system: Cortex; assay: Drug uptake in CD1 mouse cortex at 0.1 mCi, iv after 90 mins by gamma scintillation counting; type: ADME, organism-based; conditions: in vivo, 1.5 h; outline: as §3
[12] = Drug uptake in CD1 mouse testis at 0.1 mCi, iv after 90 mins by gamma scintillation counting; type: ADME, organism-based; conditions: in vivo, 1.5 h; outline: as §1
[13] = test system: Muscle tissue; assay: Drug uptake in CD1 mouse muscle at 0.1 mCi, iv after 10 mins by gamma scintillation counting; type: ADME, organism-based; conditions: in vivo; outline: as §1
[14] = test system: Hypothalamus; assay: Drug uptake in CD1 mouse hypothalamus at 0.1 mCi, iv after 10 mins by gamma scintillation counting; type: ADME, organism-based; conditions: in vivo; outline: as §3
[15] = test system: Heart; assay: Drug uptake in CD1 mouse heart at 0.1 mCi, iv after 90 mins by gamma scintillation counting; type: ADME, organism-based; conditions: in vivo, 1.5 h; outline: as §1
[16] = test system: Cerebellum; assay: Drug uptake in CD1 mouse cerebellum at 0.1 mCi, iv after 10 mins by gamma scintillation counting; type: ADME, organism-based; conditions: in vivo; outline: as §3
[17] = test system: Cortex; assay: Drug uptake in CD1 mouse cortex at 0.1 mCi, iv after 60 mins by gamma scintillation counting; type: ADME, organism-based; conditions: in vivo, 1 h; outline: as §3
[18] = test system: Liver; assay: Drug uptake in CD1 mouse liver at 0.1 mCi, iv after 10 mins by gamma scintillation counting; type: ADME, organism-based; conditions: in vivo; outline: as §1
[19] = test system: Brain; assay: Drug uptake in CD1 mouse brain at 0.1 mCi, iv after 30 mins by gamma scintillation counting; type: ADME, organism-based; conditions: in vivo, 0.5 h; outline: as §3
[20] = test system: Heart; assay: Drug uptake in CD1 mouse heart at 0.1 mCi, iv after 30 mins by gamma scintillation counting; type: ADME, organism-based; conditions: in vivo, 0.5 h; outline: as §1
[21] = Drug uptake in CD1 mouse testis at 0.1 mCi, iv after 30 mins by gamma scintillation counting; type: ADME, organism-based; conditions: in vivo, 0.5 h; outline: as §1
[22] = Drug uptake in CD1 mouse adrenal at 0.1 mCi, iv after 90 mins in presence of (S)-6-(4-Fluorophenoxy)-3-(piperidin-3-ylmethyl)-2-o-tolylquinazolin-4(3H)-one; type: ADME, organism-based, Adrenal gland; conditions: in vivo, 1.5 h; outline: as §2
[23] = test system: Lung; assay: Drug uptake in CD1 mouse lung at 0.1 mCi, iv after 90 mins by gamma scintillation counting; type: ADME, organism-based; conditions: in vivo, 1.5 h; outline: as §1
[24] = test system: Muscle tissue; assay: Drug uptake in CD1 mouse muscle at 0.1 mCi, iv after 30 mins by gamma scintillation counting; type: ADME, organism-based; conditions: in vivo, 0.5 h; outline: as §1
[25] = test system: Brain; assay: Drug uptake in CD1 mouse brain at 0.1 mCi, iv after 60 mins by gamma scintillation counting; type: ADME, organism-based; conditions: in vivo, 1 h; outline: as §3
[26] = test system: Hypothalamus; assay: Drug uptake in CD1 mouse hypothalamus at 0.1 mCi, iv after 30 mins by gamma scintillation counting; type: ADME, organism-based; conditions: in vivo, 0.5 h; outline: as §3
[27] = test system: Blood; assay: Drug uptake in CD1 mouse blood at 0.1 mCi, iv after 90 mins by gamma scintillation counting; type: ADME, organism-based; conditions: in vivo, 1.5 h; outline: as §1
[28] = test system: Hippocampus; assay: Drug uptake in CD1 mouse hippocampus at 0.1 mCi, iv after 10 mins by gamma scintillation counting; type: ADME, organism-based; conditions: in vivo; outline: as §3
[29] = test system: Brain; assay: Drug uptake in CD1 mouse brain at 0.1 mCi, iv after 10 mins by gamma scintillation counting; type: ADME, organism-based; conditions: in vivo; outline: as §3
[30] = test system: Hippocampus; assay: Drug uptake in CD1 mouse hippocampus at 0.1 mCi, iv after 90 mins by gamma scintillation counting; type: ADME, organism-based; conditions: in vivo, 1.5 h; outline: as §3
[31] = test system: Hippocampus; assay: Drug uptake in CD1 mouse hippocampus at 0.1 mCi, iv after 60 mins by gamma scintillation counting; type: ADME, organism-based; conditions: in vivo, 1 h; outline: as §3
[32] = test system: Liver; assay: Drug uptake in CD1 mouse liver at 0.1 mCi, iv after 30 mins by gamma scintillation counting; type: ADME, organism-based; conditions: in vivo, 0.5 h; outline: as §1
[33] = test system: Heart; assay: Drug uptake in CD1 mouse heart at 0.1 mCi, iv after 90 mins in presence of (S)-6-(4-Fluorophenoxy)-3-(piperidin-3-ylmethyl)-2-o-tolylquinazolin-4(3H)-one; type: ADME, organism-based; conditions: in vivo, 1.5 h; outline: as §2
[34] = test system: Lung; assay: Drug uptake in CD1 mouse lung at 0.1 mCi, iv after 10 mins by gamma scintillation counting; type: ADME, organism-based; conditions: in vivo; outline: as §1
[35] = Lipophilicity, log D of the compound; type: physicochemical; conditions: octanol/water
Outline: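 Computed in silico rather than measured experimentally, for pH 7.4 (log D7.4), using a log P/log D prediction program.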

[36] = test system: Cortex; assay: Drug uptake in CD1 mouse cortex at 0.1 mCi, iv after 10 mins by gamma scintillation counting; type: ADME, organism-based; conditions: in vivo; outline: as §3
[37] = Drug uptake in CD1 mouse adrenal at 0.1 mCi, iv after 10 mins by gamma scintillation counting; type: ADME, organism-based, Adrenal gland; conditions: in vivo; outline: as §1
[38] = test system: Muscle tissue; assay: Drug uptake in CD1 mouse muscle at 0.1 mCi, iv after 90 mins by gamma scintillation counting; type: ADME, organism-based; conditions: in vivo, 1.5 h; outline: as §1
[39] = test system: Blood; assay: Drug uptake in CD1 mouse blood at 0.1 mCi, iv after 10 mins by gamma scintillation counting; type: ADME, organism-based; conditions: in vivo; outline: as §1
[40] = test system: Cerebellum; assay: Drug uptake in CD1 mouse cerebellum at 0.1 mCi, iv after 90 mins by gamma scintillation counting; type: ADME, organism-based; conditions: in vivo, 1.5 h; outline: as §3
[41] = test system: Hypothalamus; assay: Drug uptake in CD1 mouse hypothalamus at 0.1 mCi, iv after 90 mins by gamma scintillation counting; type: ADME, organism-based; conditions: in vivo, 1.5 h; outline: as §3
[42] = test system: Cerebellum; assay: Drug uptake in CD1 mouse cerebellum at 0.1 mCi, iv after 30 mins by gamma scintillation counting; type: ADME, organism-based; conditions: in vivo, 0.5 h; outline: as §3
[43] = test system: Lung; assay: Drug uptake in CD1 mouse lung at 0.1 mCi, iv after 30 mins by gamma scintillation counting; type: ADME, organism-based; conditions: in vivo, 0.5 h; outline: as §1
[44] = test system: Blood; assay: Drug uptake in CD1 mouse blood at 0.1 mCi, iv after 90 mins in presence of (S)-6-(4-Fluorophenoxy)-3-(piperidin-3-ylmethyl)-2-o-tolylquinazolin-4(3H)-one; type: ADME, organism-based; conditions: in vivo, 1.5 h; outline: as §2
[45] = Drug uptake in CD1 mouse adrenal at 0.1 mCi, iv after 90 mins by gamma scintillation counting; type: ADME, organism-based, Adrenal gland; conditions: in vivo, 1.5 h; outline: as §1
[46] = test system: Liver; assay: Drug uptake in CD1 mouse liver at 0.1 mCi, iv after 90 mins by gamma scintillation counting; type: ADME, organism-based; conditions: in vivo, 1.5 h; outline: as §1
[47] = test system: Lung; assay: Drug uptake in CD1 mouse lung at 0.1 mCi, iv after 90 mins in presence of (S)-6-(4-Fluorophenoxy)-3-(piperidin-3-ylmethyl)-2-o-tolylquinazolin-4(3H)-one; type: ADME, organism-based; conditions: in vivo, 1.5 h; outline: as §2
[48] = test system: Brain; assay: Drug uptake in CD1 mouse brain at 0.1 mCi, iv after 90 mins by gamma scintillation counting; type: ADME, organism-based; conditions: in vivo, 1.5 h; outline: as §3
[49] = test system: Cortex; assay: Drug uptake in CD1 mouse cortex at 0.1 mCi, iv after 30 mins by gamma scintillation counting; type: ADME, organism-based; conditions: in vivo, 0.5 h; outline: as §3

- Drug uptake [1]: 1.07 % ID/g
- Drug uptake [2]: 2.25 % ID/g
- Drug uptake [3]: 0.74 % ID/g
- Drug uptake [4]: 0.59 % ID/g
- Drug uptake [5]: 14.77 % ID/g
- Drug uptake [6]: 1.87 % ID/g
- Drug uptake [7]: 10.77 % ID/g
- Drug uptake [8]: 5.11 % ID/g
- Drug uptake [9]: 0.59 % ID/g
- Drug uptake [10]: 2.22 % ID/g
- Drug uptake [11]: 0.66 % ID/g
- Drug uptake [12]: 1.96 % ID/g
- Drug uptake [13]: 3.79 % ID/g
- Drug uptake [14]: 0.56 % ID/g
- Drug uptake [15]: 2.94 % ID/g
- Drug uptake [16]: 0.63 % ID/g
- Drug uptake [17]: 0.65 % ID/g
- Drug uptake [18]: 18.63 % ID/g
- Drug uptake [19]: 0.57 % ID/g
- Drug uptake [20]: 3.91 % ID/g
- Drug uptake [21]: 1.39 % ID/g
- Drug uptake [22]: 10.02 % ID/g
- Drug uptake [23]: 14.74 % ID/g
- Drug uptake [24]: 3.02 % ID/g
- Drug uptake [25]: 0.62 % ID/g
- Drug uptake [26]: 0.58 % ID/g
- Drug uptake [27]: 2.01 % ID/g
- Drug uptake [28]: 0.6 % ID/g
- Drug uptake [29]: 0.54 % ID/g
- Drug uptake [30]: 0.65 % ID/g
- Drug uptake [31]: 0.71 % ID/g
- Drug uptake [32]: 14.6 % ID/g
- Drug uptake [33]: 3.74 % ID/g
- Drug uptake [34]: 26.44 % ID/g
- logD [35]: 4.1
- Drug uptake [36]: 0.63 % ID/g
- Drug uptake [37]: 15.57 % ID/g
- Drug uptake [38]: 2.09 % ID/g
- Drug uptake [39]: 2.14 % ID/g
- Drug uptake [40]: 0.59 % ID/g
- Drug uptake [41]: 0.86 % ID/g
- Drug uptake [42]: 0.56 % ID/g
- Drug uptake [43]: 24.02 % ID/g
- Drug uptake [44]: 2.01 % ID/g
- Drug uptake [45]: 7.87 % ID/g
- Drug uptake [46]: 13.46 % ID/g
- Drug uptake [47]: 16.28 % ID/g
- Drug uptake [48]: 0.54 % ID/g
- Drug uptake [49]: 0.6 % ID/g
SMILES: Cc1ccccc1-c1nc2ccc(Oc3ccc(F)cc3)cc2c(=O)n1C[C@H]1CCCN([11CH3])C1
